{"data": "Assay results collected from several papers", "HDAC9": "Histone deacetylase 9 (HDAC9, Homo sapiens, UniProt Q9UKV0)", "CA9": "Carbonic anhydrase 9 (CA9, Homo sapiens, UniProt Q16790)", "PADI4": "Protein-arginine deiminase type-4 (PADI4, Homo sapiens, UniProt Q9UM07)", "MAOB": "Amine oxidase [flavin-containing] B (MAOB, Homo sapiens, UniProt P27338)", "Pancreatic alpha-amylase": "Pancreatic alpha-amylase (Homo sapiens, UniProt P04746)", "ALDH1A3": "Retinaldehyde dehydrogenase 3 (ALDH1A3, Homo sapiens, UniProt P47895)", "note": "Protocols differ between the studies behind these lines."}
{"SMILES": "COc1ccc(N(Cc2csc(-c3ccc(C)cc3)n2)C(=O)CCCCCC(=O)NO)cc1", "target": "HDAC9", "observed": "enzyme activity", "action": "inhibitor", "IC50": "> 10000 nM"}
{"SMILES": "NS(=O)(=O)c1ccc(-c2ccc(Nc3ccncc3)cc2)cc1", "target": "CA9", "observed": "enzyme activity", "action": "inhibitor", "IC50": "210 nM"}
{"SMILES": "N=C(CCl)NCCC[C@H](NC(=O)c1ccc2cc(O)ccc2c1)C(=O)NCc1ccccc1", "target": "PADI4", "observed": "enzyme activity", "action": "inhibitor", "method": "fluorescence", "setting": "with preincubation", "IC50": "240 nM"}
{"SMILES": "CCCC[C@@H](NC(=O)[C@@H](Cc1cn(C(=O)OC)c2ccccc12)NC(=O)[C@H](CC(C)(C)C)NC(=O)N1[C@H](C)CCC[C@@H]1C)C(=O)O", "target": "Endothelin receptor type B (EDNRB, Homo sapiens, UniProt P24530)", "observed": "ligand displacement", "method": "radioligand", "setting": "cell membranes", "IC50": "3.29 nM"}
{"SMILES": "O=C(Nc1ccc(Cl)c(Br)c1)c1ccc2c(c1)C(=O)NC2=O", "target": "MAOB", "observed": "enzyme activity", "action": "inhibitor", "IC50": "12 nM"}
{"SMILES": "N=C(CCl)NCCC[C@H](NC(=O)c1ccc2cc(Br)ccc2c1)C(=O)NCc1ccccc1", "target": "PADI4", "observed": "enzyme activity", "action": "inhibitor", "method": "fluorescence", "setting": "with preincubation", "IC50": "393 nM"}
{"SMILES": "O=C(CCNC(=O)CNC(=O)CC(c1ccccc1)(c1ccccc1)c1ccccc1)NC[C@@H]1CCCN(Cc2cccnc2F)C1", "target": "Muscarinic acetylcholine receptor M4 (CHRM4, Homo sapiens, UniProt P08173)", "observed": "ligand displacement", "method": "radioligand", "setting": "cell membranes", "IC50": "> 30000 nM"}
{"SMILES": "COc1cc(/C=N/NC(=S)NN=Cc2sccc2C)ccc1Oc1ccnc2cc(Cl)ccc12", "target": "Pancreatic alpha-amylase", "observed": "enzyme activity", "action": "inhibitor", "method": "absorbance", "IC50": "53600 nM"}
{"SMILES": "N=C(CCl)NCCC[C@H](NC(=O)c1cccc(-c2ccc(B(O)O)cc2)c1)C(=O)NCc1ccccc1", "target": "PADI4", "observed": "enzyme activity", "action": "inhibitor", "method": "fluorescence", "setting": "with preincubation", "IC50": "708 nM"}
{"SMILES": "O=C(NO)c1ccc(Cn2cnc3c(Nc4ccc(Cl)cc4)ncnc32)cc1", "target": "HDAC9", "observed": "enzyme activity", "action": "inhibitor", "IC50": "385 nM"}
{"SMILES": "NS(=O)(=O)c1cccc(Nc2nc(-c3cc4cc(Br)ccc4oc3=O)cs2)c1", "target": "CA9", "observed": "enzyme activity", "action": "inhibitor", "IC50": "1910 nM"}
{"SMILES": "N=C(CCl)NCCC[C@H](NC(=O)c1ccc2cc(O)ccc2n1)C(=O)NCc1ccccc1", "target": "PADI4", "observed": "enzyme activity", "action": "inhibitor", "method": "fluorescence", "setting": "with preincubation", "IC50": "560 nM"}
{"SMILES": "COc1cc(/C=N/NC(=S)N/N=C/c2ccc(Cl)cc2)ccc1Oc1ccnc2cc(Cl)ccc12", "target": "Pancreatic alpha-amylase", "observed": "enzyme activity", "action": "inhibitor", "method": "absorbance", "IC50": "44100 nM"}
{"SMILES": "O=C(O)c1cc(O)c(O)c(O)c1", "target": "Catechol O-methyltransferase (Comt, Rattus norvegicus, UniProt P22734)", "observed": "enzyme activity", "action": "inhibitor", "IC50": "709000 nM"}
{"SMILES": "COc1nc2ccc(Br)cc2cc1[C@@H](c1ccccc1)[C@@](O)(CCN(C)C)c1cccc2ccccc12", "target": "ALDH1A3", "observed": "enzyme activity", "action": "inhibitor", "IC50": "< 10000 nM"}
{"SMILES": "NC/C(=C\\F)COc1cccc(Cn2c(=S)[nH]c(=O)c3[nH]cnc32)c1", "target": "MAOB", "observed": "enzyme activity", "action": "inhibitor", "IC50": "13000 nM"}
{"SMILES": "O=C(Nc1ccc(F)c(Cl)c1)c1ccc2c(c1)C(=O)NC2=O", "target": "MAOB", "observed": "enzyme activity", "action": "inhibitor", "IC50": "15 nM"}
{"SMILES": "COc1cc(/C=N/NC(=S)N/N=C/c2ccc(Br)cc2)ccc1Oc1ccnc2cc(Cl)ccc12", "target": "Pancreatic alpha-amylase", "observed": "enzyme activity", "action": "inhibitor", "method": "absorbance", "IC50": "50500 nM"}
{"SMILES": "N=C(CCl)NCCC[C@H](NC(=O)c1ccc2cc(Br)ccc2n1)C(=O)NCc1ccccc1", "target": "PADI4", "observed": "enzyme activity", "action": "inhibitor", "method": "fluorescence", "setting": "with preincubation", "IC50": "1490 nM"}
{"SMILES": "O=C(Nc1ccc(Cl)c(Cl)c1)c1ccc2c(c1)C(=O)NC2=O", "target": "MAOB", "observed": "enzyme activity", "action": "inhibitor", "IC50": "14 nM"}
{"SMILES": "Cc1ccc(-c2ccc(C=O)cc2)c(C)c1", "target": "ALDH1A3", "observed": "enzyme activity", "action": "inhibitor", "IC50": "110 nM"}
